Assay results taken from ChEMBL document CHEMBL1125679, “Novel caffeic acid derivatives: extremely potent inhibitors of 12-lipoxygenase” (J Med Chem, 1991).

How the values were obtained:
[1] = biological target: T1, Polyunsaturated fatty acid 5-lipoxygenase (Rattus norvegicus, UniProt P12527); experiment: Inhibitory activity against 5-lipoxygenase in rat polymorphonuclear leukocytes; type: cell-based
T1 sequence (P12527 whole entry): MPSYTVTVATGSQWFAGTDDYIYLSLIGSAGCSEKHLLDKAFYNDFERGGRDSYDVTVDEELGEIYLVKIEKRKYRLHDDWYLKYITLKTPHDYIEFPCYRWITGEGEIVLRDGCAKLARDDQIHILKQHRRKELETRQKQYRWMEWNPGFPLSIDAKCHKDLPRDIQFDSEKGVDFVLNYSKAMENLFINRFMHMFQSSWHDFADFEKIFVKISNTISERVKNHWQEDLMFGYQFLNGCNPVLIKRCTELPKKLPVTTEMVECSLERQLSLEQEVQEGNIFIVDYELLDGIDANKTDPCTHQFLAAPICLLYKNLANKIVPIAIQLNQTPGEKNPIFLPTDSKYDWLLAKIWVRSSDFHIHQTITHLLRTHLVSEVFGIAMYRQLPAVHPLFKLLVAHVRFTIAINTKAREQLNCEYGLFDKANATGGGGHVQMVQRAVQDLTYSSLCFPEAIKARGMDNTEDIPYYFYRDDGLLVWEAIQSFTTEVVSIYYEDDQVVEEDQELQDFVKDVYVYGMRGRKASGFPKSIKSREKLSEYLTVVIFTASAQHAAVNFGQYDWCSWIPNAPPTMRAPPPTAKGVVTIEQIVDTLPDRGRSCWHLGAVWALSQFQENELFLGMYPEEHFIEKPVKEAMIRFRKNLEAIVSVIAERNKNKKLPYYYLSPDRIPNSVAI
Procedure, shortened: (§1)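 Heparinized rat blood; PMNLs isolated by Ficoll/Hypaque gradient and hypotonic hemolysis, washed thrice in Hanks' solution, resuspended at 2 × 10^7 cells/mL in 1/15 M phosphate buffer pH 8.2 (>94% neutrophils, <1% platelets). Cells sonicated at 4 °C, given 1 mM CaCl2, incubated with [14C]arachidonic acid (0.2 µCi) 20 min at 37 °C; stopped by HCl acidification to pH 3.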

[2] = biological target: T2, Polyunsaturated fatty acid lipoxygenase ALOX15B (Rattus norvegicus, UniProt Q8K4F2); experiment: Inhibitory activity against 15-lipoxygenase in rat polymorphonuclear leukocytes; type: cell-based; procedure, shortened: as §1
T2 sequence (Q8K4F2 whole entry): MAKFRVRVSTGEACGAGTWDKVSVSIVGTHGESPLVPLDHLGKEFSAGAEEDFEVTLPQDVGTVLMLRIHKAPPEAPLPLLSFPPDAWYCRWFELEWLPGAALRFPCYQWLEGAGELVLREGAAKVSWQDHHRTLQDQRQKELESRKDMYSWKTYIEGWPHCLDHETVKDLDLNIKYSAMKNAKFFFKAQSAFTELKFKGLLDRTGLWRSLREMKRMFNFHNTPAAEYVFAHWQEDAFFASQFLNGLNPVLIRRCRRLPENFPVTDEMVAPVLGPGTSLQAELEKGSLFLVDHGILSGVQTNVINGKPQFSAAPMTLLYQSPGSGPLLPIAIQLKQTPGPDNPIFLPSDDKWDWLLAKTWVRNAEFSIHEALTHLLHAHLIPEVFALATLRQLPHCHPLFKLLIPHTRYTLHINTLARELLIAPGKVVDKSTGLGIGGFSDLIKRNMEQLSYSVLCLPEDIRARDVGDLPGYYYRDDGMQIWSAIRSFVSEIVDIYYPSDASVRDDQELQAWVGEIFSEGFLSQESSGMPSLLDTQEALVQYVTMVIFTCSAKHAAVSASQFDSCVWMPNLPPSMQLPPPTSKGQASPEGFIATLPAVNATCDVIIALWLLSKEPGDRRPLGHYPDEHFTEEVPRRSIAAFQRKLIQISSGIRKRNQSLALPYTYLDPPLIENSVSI

12-lipoxygenase = 12-lipoxygenase (Rattus norvegicus, UniProt F1LQ70); experiment: Inhibitory activity against 12-lipoxygenase in rat platelet rich plasma; type: cell-free
Sequence of 12-lipoxygenase (F1LQ70 whole entry, looked up): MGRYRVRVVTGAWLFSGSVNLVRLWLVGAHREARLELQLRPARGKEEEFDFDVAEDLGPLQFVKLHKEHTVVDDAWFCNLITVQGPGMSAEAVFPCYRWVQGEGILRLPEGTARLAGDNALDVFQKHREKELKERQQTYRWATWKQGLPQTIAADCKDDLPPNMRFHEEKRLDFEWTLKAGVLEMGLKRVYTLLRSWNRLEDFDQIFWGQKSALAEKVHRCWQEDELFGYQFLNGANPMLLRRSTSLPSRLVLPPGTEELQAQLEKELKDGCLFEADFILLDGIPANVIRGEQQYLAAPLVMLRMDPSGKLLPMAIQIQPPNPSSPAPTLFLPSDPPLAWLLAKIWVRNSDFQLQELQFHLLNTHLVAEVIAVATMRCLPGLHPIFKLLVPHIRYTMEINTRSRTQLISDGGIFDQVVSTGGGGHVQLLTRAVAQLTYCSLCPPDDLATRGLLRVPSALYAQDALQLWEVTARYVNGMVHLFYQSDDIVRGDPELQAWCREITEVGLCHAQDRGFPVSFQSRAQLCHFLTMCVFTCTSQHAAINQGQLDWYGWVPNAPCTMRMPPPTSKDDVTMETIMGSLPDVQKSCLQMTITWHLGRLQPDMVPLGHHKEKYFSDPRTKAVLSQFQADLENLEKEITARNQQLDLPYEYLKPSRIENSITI

IC50 [1] [µM] | IC50 [2] [µM] | IC50 (12-lipoxygenase) [µM] | Structure (SMILES)
> 10 | > 10 | 0.18 | N#C/C(=C\c1ccc(O)c(O)c1)C(=O)OCCCCCCCCn1ccnc1
> 10 | 0.33 | 0.033 | CCOC(=O)/C(C#N)=C/c1ccc(O)c(O)c1
1.89 | 3.33 | 0.063 | N#C/C(=C\c1ccc(O)c(O)c1)C(=O)OC/C=C/c1ccccc1
> 10 | 3.93 | 0.47 | N#C/C(=C\c1ccc(O)c(O)c1)C(=O)OCCCc1cccnc1
0.09 | 0.5 | 0.013 | N#C/C(=C\c1ccc(O)c(O)c1)C(=O)OCCc1cccs1
– | 0.26 | 0.015 | O=c1cc(-c2ccccc2)oc2cc(O)c(O)c(O)c12 [BAICALEIN]
0.22 | 3.59 | 0.47 | N#C/C(=C\c1ccc(O)c(O)c1)C(=O)OCCCCc1ccccc1
0.16 | 0.43 | 0.051 | N#C/C(=C\c1ccc(O)c(O)c1)C(=O)OCCc1ccccc1
0.16 | 1.4 | 0.053 | N#C/C(=C\c1ccc(O)c(O)c1)C(=O)OCCCc1ccccc1
0.14 | 1.62 | 0.064 | COc1ccccc1CCOC(=O)/C(C#N)=C/c1ccc(O)c(O)c1
